From PubChem
This is a sample that favours compounds with a hit; in the whole collection about 3.7% have one here.
KCNK3 inh – human KCNK3 channel inhibition, primary screen. O14649. CHO-KCNK3 thallium flux, FluxOR fluorescence; active compounds read low. B-score at 10 µM. 340,000 compounds, 0.84% hits. AID 602410;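 active = B-score under library mean minus 4 SD, starting fluorescence ratio at most library mean plus 5 SD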;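 note: more negative B-score means stronger inhibition of thallium flux through KCNK3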
Kir21 block – blocks the mouse Kir2.1 inward-rectifier potassium channel; P35561; HEK293-Kir2.1, FluxOR thallium flux fluorescence; active compounds read low; B-score at 10 µM; 310,000 compounds, 0.85% hits; AID 1672;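 active = fluorescence ratio B-score at or below minus 3 SD of library scores, with starting-brightness B-score within 2 SD, cut at about -4.2 in these data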;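 note: channel flux triggered by added potassium and thallium sulfate stimulus; B-score of peak minus minimum fluorescence over baseline after thallium stimulus; more negative B-score means stronger Kir2.1 block with less thallium influx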
Target sequence (P35561 whole entry, looked up): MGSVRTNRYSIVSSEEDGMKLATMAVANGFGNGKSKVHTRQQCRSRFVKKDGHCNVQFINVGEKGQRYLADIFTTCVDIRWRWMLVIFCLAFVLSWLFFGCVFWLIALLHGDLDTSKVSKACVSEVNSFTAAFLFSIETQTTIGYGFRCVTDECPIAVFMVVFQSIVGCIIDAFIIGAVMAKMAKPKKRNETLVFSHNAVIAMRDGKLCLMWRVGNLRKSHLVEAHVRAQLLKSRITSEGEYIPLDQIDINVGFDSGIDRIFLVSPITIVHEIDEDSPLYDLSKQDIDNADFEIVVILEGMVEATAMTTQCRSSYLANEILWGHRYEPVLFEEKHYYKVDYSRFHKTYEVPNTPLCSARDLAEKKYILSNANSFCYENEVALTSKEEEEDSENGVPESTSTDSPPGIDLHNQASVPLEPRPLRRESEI
hERG protect – compounds protecting human hERG from proarrhythmic drug block; Q12809; CHO-hERG, FluxOR thallium flux, dofetilide IC70 present; activation (rescue from dofetilide block), less the hit threshold, % at 10 µM; 310,000 compounds, 0.51% hits;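 active = activation above the mean of controls blocked by dofetilide plus 5 SD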;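 note: thallium influx through hERG after potassium depolarization seen as dye fluorescence rise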
KCNK9 block – blocks the human KCNK9 two-pore domain potassium channel; Q9NPC2; HEK293 KCNK9, FluxOR thallium flux fluorescence; active compounds read low; 310,000 compounds, 1.2% hits; B-score at 10 µM;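 active = ratio B-score over 3 SD below the library mean, with starting fluorescence within 5 SD of its mean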;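 note: negative B-score means less thallium flux so channel inhibition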
KCNQ1 pot – potentiates or activates the human KCNQ1 potassium channel | P51787 | CHO-K1 KCNQ1, thallium flux FluxOR fluorescence; active compounds read high | B-score at 10 µM | 310,000 compounds, 0.35% hits;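 active = fluorescence ratio B-score, a plate-corrected score, at least three library SD, with initial intensity B-score within 5 SD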
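Assay system: CHO-K1 cells stably expressing KCNQ1. Medium: assay buffer for compound exposure, DMSO matched across wells. Timing: 37 °C overnight plating, 90-min dark dye load, 20-min compound pretreatment. Signal: kinetic FluxOR fluorescence, 10 s baseline plus 110 s post-stimulus.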
KCNQ1 inh – blocks the human KCNQ1 potassium channel. P51787. CHO-K1 KCNQ1, FluxOR thallium flux fluorescence; active compounds read high. B-score at 10 µM. 310,000 compounds, 1.3% hits. AID 2642;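 active = compounds whose thallium flux B-score, printed positive for inhibition, exceeds three library SD while starting fluorescence stays within three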;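 note: channel opened by potassium depolarization with thallium stimulus after 20 min compound exposure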
The depositor's hits bear a star; i = inactive; · = no result given.

SMILES | KCNK3 inh | Kir21 block | hERG protect | KCNK9 block | KCNQ1 pot | KCNQ1 inh
COC(=O)CNc1nc(Cl)nc(Nc2ccc(C)cc2)n1 | i | -0.43 | 6.7* | i | i | i
COc1ccc(OCC(=O)Nc2ccc3c(c2)nc(CCN2CCN(C)CC2)n3C)cc1 | i | 0.76 | -6.8 | i | i | i
CCOC(=O)C1(Cc2ccc(Cl)cc2)CCN(C(C)Cc2ccc(O)c(OC)c2)CC1 (centres undefined) | i | -0.96 | -16.2 | i | i | 13*
O=C(Nc1cccc(-c2nc3ncccc3o2)c1)c1ccccc1 | i | -1.26 | -32.6 | i | i | i
O=C1C2C3C=CC(C3)C2C(=O)N1/N=C/c1cc(Br)cc([N+](=O)[O-])c1O (centres undefined) | i | 2.17 | -6.3 | i | i | 7*
O=C(CSc1nnc(-c2ccc(C(F)(F)F)cn2)o1)Nc1cccc(Cl)c1 | i | -0.97 | -5.6 | i | i | i
CC1(C)CC(=O)c2c(O)cc(OCC(=O)NCCc3ccc(S(N)(=O)=O)cc3)cc2O1 | i | -1.43 | -8.3 | i | i | i
CC(C)(C)c1ccc(OCCCNCc2ccccc2)cc1 | i | -3.77 | -23.6 | i | i | i
CN(C(=O)COC(=O)c1cc(S(=O)(=O)N2CCOCC2)ccc1F)C1CCS(=O)(=O)C1 (centres undefined) | i | -0.09 | -13.7 | i | i | i
COc1cc(-c2nc(C(=O)NC3CCCCC3)cc3c2[nH]c2ccccc23)cc(OC)c1OC | i | 0.57 | -10.8 | i | i | i
O=C(Nc1ccccc1N1CCN(C(=O)c2ccccc2)CC1)c1cc2ccccc2o1 | -9.7* | · | · | · | · | ·
CCC(=O)Nc1cccc(C(=O)c2ccc(C)c(C)c2)c1 | i | 0.05 | -5.8 | i | i | i
CCCCN(Cc1cccs1)S(=O)(=O)c1csc(C(N)=O)c1 | i | -7.81* | -9.0 | i | i | i
COc1cc(-c2csc(CCn3nc(C)cc3C)n2)cc(OC)c1OC | i | 1.53 | -12.5 | -6.75* | i | i
CCOC(=O)c1cc(C)sc1NC(=O)CSc1nnnn1C | i | 1.71 | -5.8 | i | i | i
Cc1ccc(O)c(NC(=O)c2cccc(NC(=O)c3ccco3)c2)c1 | -9.38* | 1.34 | -9.4 | -6.89* | i | i
COc1cc2c(cc1OC)CN(C(=O)c1ccc(Cl)c(S(=O)(=O)N3CCCC3)c1)CC2 | -8.74* | · | · | · | · | ·
NS(=O)(=O)c1ccc(NC(=O)COC(=O)/C=C/c2ccc([N+](=O)[O-])cc2)cc1 | i | 1.11 | -7.0 | i | i | i
O=C(NNC(=O)c1cccnc1)Nc1ccc([N+](=O)[O-])cc1 | i | -0.66 | -7.8 | i | i | i
COc1ccc(CNC(=O)Cc2cn(C)c3ccccc23)c(OC)c1 | i | -4.35* | -7.6 | i | i | i
CC(=O)c1ccc(NC(=O)Nc2ccncc2)cc1 | i | 0.84 | 4.8* | i | i | i
CC(=O)C(Cc1ccccc1)NC(=O)CN(C)Cc1ccccc1Cl (centres undefined) | i | -4.88* | -4.6 | i | i | i
CCOC(=O)C1(Cc2cccc(OC)c2)CCN(C/C=C/c2ccc(OC)cc2)CC1 | i | -0.32 | -22.1 | i | i | 7*
COc1ccc2[nH]c3c(NCc4ccco4)ncnc3c2c1 | · | 1.61 | -12.7 | i | i | i
CCn1c(SCC(=O)Nc2ccc3c(c2)OCO3)nc2c(c1=O)SC(C)C2 (centres undefined) | i | -0.07 | -15.4 | i | i | i
SMILES | KCNK3 inh | Kir21 block | hERG protect | KCNK9 block | KCNQ1 pot | KCNQ1 inh
Cc1ccc(S(=O)(=O)NCCc2ccccc2)cc1 | i | -1.39 | -7.8 | i | i | i
CN1CCN(CC#CCn2c3ccccc3c3ccccc32)CC1 | i | -7.08* | -12.8 | i | i | i
NC(N)=NC(=O)c1nc(Cl)c(N2CCCCCC2)nc1N | -9.76* | · | · | · | · | ·
CCc1ccc(C(=O)NNC(=O)CN2C(=O)NC3(CCCC3)C2=O)cc1 | i | · | · | · | · | ·
CC1=C(C(=O)OCc2ccccc2)C(c2cccc([N+](=O)[O-])c2)NC(=O)N1C (centres undefined) | i | -0.27 | -18.5 | i | i | i
Cc1ccccc1CN(C)CC(=O)NC(C)CCc1ccccc1 (centres undefined) | i | -11.3* | -10.7 | i | i | i
